Shown are actives, neighbours in structure and some others; about 2% of the full set was active somewhere.
L929 necroptosis: L929 zVAD cell death inhibition; 0.38% of 220,000 active; viability rescue, % at 10 µM; L929 zVAD necroptosis rescue, ATP luminescence, 24 h; with zVAD 60 µM;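 active = activation, scaled between plate controls, above about 75%, limit read from the data; inactive = activation under that limit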;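 note: 0% = zVAD with DMSO and 100% = DMSO alone without zVAD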
Tb hexokinase: blocks Trypanosoma brucei hexokinase 1 activity; recombinant TbHK1, G6PDH-coupled NADH A340; inhibition, % at 10 µM; 0.11% of 220,000 active; AID 1430;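 active = inhibition of 50% or more in the single-dose primary screen; inactive = inhibition below 50%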
RBBP9 inh: human RBBP9 hydrolase inhibition; O75884; recombinant RBBP9, FP-Rh probe fluorescence polarization; inhibition, % at 7.94 µM; 0.2% of 220,000 active; AID 1515;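 active = inhibition above the campaign mean of all tested compounds plus 3 SD, cut at about 14% in these data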;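 note: plate controls were DMSO wells with RBBP9 for no effect and wells lacking RBBP9 protein for full effect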
Target sequence (O75884 whole entry, looked up): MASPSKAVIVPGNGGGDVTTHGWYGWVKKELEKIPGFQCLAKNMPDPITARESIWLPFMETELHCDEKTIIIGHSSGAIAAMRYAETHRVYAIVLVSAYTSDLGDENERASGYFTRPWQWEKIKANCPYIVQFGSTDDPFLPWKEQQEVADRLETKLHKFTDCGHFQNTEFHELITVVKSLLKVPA
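Measured by: FP readout at 525/598 nm; material: recombinant human RBBP9; also added: Serine-hydrolase probe FP-Rh, 375 nM pre-mixing; medium: Tris buffer pH 8.0, NaCl, Pluronic; replication: one well per compound; doses: one concentration, 7.94 µM nominal, 0.794% DMSO; timing: preincubation 30 min plus labeling 45 min at 25 °C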
TNF necrop inh: blocks TNF-alpha induced death of Jurkat FADD-/- cells; activation (protection from cell death), % at 10 µM; Jurkat FADD-/- TNF necroptosis rescue, ATP luminescence, 24 h; 0 = TNF only, 100 = no-TNF cells; 0.068% of 220,000 active;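 active = activation, meaning protection from cell death, of at least 50% relative to plate controls; inactive = activation below 50%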;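 note: necroptosis triggered by 40 ng/mL TNF-alpha added together with compound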
PfM18AAP inh-1: PfM18AAP enzyme inhibition; recombinant PfM18AAP, H-Glu-NHMec fluorogenic cleavage; inhibition, % at 7.35 µM; 1.2% of 290,000 active; AID 1822;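 active = inhibition above the campaign mean inhibition over all tested compounds plus 3 SD, cut at about 28% in these data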;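 note: 0% = plate median of test compound wells and 100% = 2 mM ZnCl2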
Hep lipid drop: hepatic lipid droplet formation modulation. inhibition, % at 6.5 µM. AID 1656. AML12 mouse hepatocytes, oleate lipid droplets, BODIPY imaging. 0.4% of 240,000 active;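 active = lipid droplet intensity inhibited by at least 50%, with more than 500 cells counted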
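Assay system: AML12 hepatocytes (mouse); Probe or stimulus: oleic acid at 100 µM to induce lipid droplet formation; Dosing: compound at 6.5 µM only; Schedule: compound with oleate, overnight; Detection: fluorescence imaging, 20x objective, two fields per well; Measure: % inhibition of lipid droplet signal.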
G6PDH counter: counter-screen for TbHK1 inhibitors: Leuconostoc G6PDH inhibition; shares compounds with Tb hexokinase; 7% of 210 active; purified G6PDH, NADH absorbance, 1 h; inhibition, % at 10 µM; AID 2516;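 active = at least 50% inhibition in the glucose-6-phosphate dehydrogenase coupled counterscreen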
TbHK1 rescreen: T. brucei hexokinase 1 inhibition, rescreen | AID 2560 | inhibition, % at 10 µM | shares compounds with Tb hexokinase | recombinant TbHK1, G6PDH-coupled NADH A340 absorbance | 10% of 210 active;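 active = inhibition of at least 50% in both of the two screening runs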;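 note: 0% and 100% set by the maximum and minimum signal control wells on each plate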
RBBP9 confirm: human RBBP9 inhibition, confirmation. shares compounds with RBBP9 inh. recombinant RBBP9, FP-Rh probe fluorescence polarization. inhibition, % at 7.94 µM. 36% of 410 active. AID 1537;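 active = inhibition above the hit cutoff derived for the primary screen, cut at about 15% in these data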;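 note: 0% = RBBP9 with DMSO and 100% = wells lacking RBBP9 protein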
PfM18AAP inh-2: confirmation of Plasmodium falciparum M18 aspartyl aminopeptidase inhibitors. AID 2170. recombinant PfM18AAP, H-Glu-NHMec fluorogenic cleavage. 28% of 2,400 active. shares compounds with PfM18AAP inh-1. inhibition, % at 7.35 µM;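 active = mean inhibition over replicate wells above the hit cutoff set for the earlier primary screen, cut at about 29% in these data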;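 note: 0% = median of test compound wells and 100% = 2 mM ZnCl2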
CTSL1 confirm: Cathepsin L (human) inhibition, confirmation. purified cathepsin L1, Z-Leu-Arg-MCA fluorescence. inhibition, % at 5.96 µM. shares compounds with PfM18AAP inh-1. 2,400 tested, under 10 active;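 active = average inhibition across replicates above the hit cutoff set in the earlier primary screen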;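 note: 0% = median of test compound wells and 100% = Z-Phe-Ala-diazomethylketone 1 µM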
Target sequence (P07711 whole entry, looked up): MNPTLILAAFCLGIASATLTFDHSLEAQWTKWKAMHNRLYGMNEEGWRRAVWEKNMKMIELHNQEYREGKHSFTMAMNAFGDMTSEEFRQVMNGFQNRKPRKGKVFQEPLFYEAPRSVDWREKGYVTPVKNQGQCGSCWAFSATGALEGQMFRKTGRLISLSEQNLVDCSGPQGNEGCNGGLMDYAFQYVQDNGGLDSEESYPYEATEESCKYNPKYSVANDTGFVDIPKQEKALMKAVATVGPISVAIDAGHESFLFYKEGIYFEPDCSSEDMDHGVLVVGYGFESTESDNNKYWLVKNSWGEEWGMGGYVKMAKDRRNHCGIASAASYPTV
* = called active by the depositor; . = no result shown.

SMILES	L929 necroptosis	Tb hexokinase	RBBP9 inh	TNF necrop inh	PfM18AAP inh-1	Hep lipid drop	RBBP9 confirm	others
CCS(=O)(=O)N1CCN(CC(=O)NC2CCCCC2)CC1	1.1	6.0	-5.2	-0.2	1.6	10.4	.
COC(=O)c1ccc(OC(=O)CN2C(=O)c3ccccc3C2=O)cc1	.	.	.	.	-1.5	-0.1	.
COc1ccc(NC(=O)c2ccccc2[N+](=O)[O-])cc1	0.9	0.6	-0.6	1.5	-0.8	7.0	.
CC(=O)c1c(C)[nH]c(C(=O)N(C)C(c2ccccc2)c2ccccc2)c1C	1.4	-7.7	-4.7	-2.2	3.5	13.4	.
COc1ccc(N2C(=O)C(Cl)=C(Nc3ccccc3OC)C2=O)cc1	.	-2.3	-6.7	0.0	14.0	10.3	.
COc1ccc(NC(=S)Nc2cccc(C(F)(F)F)c2)c(C)c1	-1.0	-1.2	-1.4	0.3	-4.2	-1.5	.
O=C(NC(=S)NNS(=O)(=O)c1ccccc1)c1ccc([N+](=O)[O-])cc1	-0.3	75.7*	-0.6	0.7	50.3*	22.4	.	G6PDH counter=-33.3;TbHK1 rescreen=1.2;PfM18AAP inh-2=-9.1;CTSL1 confirm=4.2
Oc1ccc(-c2cn3c(n2)SCC3)cc1O	0.1	-1.4	20.9*	-20.2	73.0*	10.0	51.3*	PfM18AAP inh-2=65.3*;CTSL1 confirm=-0.9
Cc1ccc(CCP(=O)(O)CN2CCOCC2)cn1	-0.1	-0.1	17.6*	-0.6	11.1	24.1	-1.7
N#C/C(=C\c1cc(O)c(O)c(O)c1)C(N)=O	0.4	-2.8	18.2*	-1.1	60.5*	-2.1	20.4*	PfM18AAP inh-2=26.5;CTSL1 confirm=1.0
Cc1cccc(C(=O)NC(=S)NNC(=O)Cc2ccccc2)c1	0.3	67.0*	4.4	-0.4	38.3*	-3.9	.	G6PDH counter=-13.8;TbHK1 rescreen=-3.0;PfM18AAP inh-2=-39.9;CTSL1 confirm=2.5
CCNC(=O)CP(=O)(c1ccccc1)c1ccccc1	0.5	-1.1	-2.9	1.9	0.5	.	.
Cc1c(O)ccc(C(=O)CN2CCN(Cc3ccc4c(c3)OCO4)CC2)c1O	0.0	-46.0	68.4*	2.2	93.3*	-6.5	7.7	PfM18AAP inh-2=-18.0;CTSL1 confirm=2.4
O=C(O[C@@H]1OC2COC(=O)c3cc(O)c(O)c(O)c3-c3c(cc(O)c(O)c3O)C(=O)O[C@@H]([C@H]1O)[C@@H]2O)c1cc(O)c(O)c(O)c1	2.4	49.9	19.3*	-0.8	62.5*	-1.6	31.5*	PfM18AAP inh-2=45.0*;CTSL1 confirm=-1.5
Nc1nc(-c2ccco2)c(-c2ccco2)s1	0.3	-21.3	17.2*	-6.8	37.7*	.	10.2	PfM18AAP inh-2=-48.9;CTSL1 confirm=-3.9
Nc1ccc(NC(=O)CCN2CCOCC2)cc1	.	.	.	.	-5.3	2.5	.
Cc1ccc(S(=O)(=O)N(C)c2ccccc2)cc1	0.3	-5.5	14.4*	-1.0	5.4	-0.1	-10.7
Cc1cc(S(=O)(=O)N2CCCOC2CNC(=O)C(=O)NCc2cccs2)ccc1F (stereo unspecified)	.	.	.	.	-6.0	11.0	.
Cc1ccc(C(=O)C[n+]2cc(-c3ccc(C)cc3)n3c2CCCCC3)cc1	0.2	3.2	21.4*	-15.5	7.8	.	2.8
COc1ccc(NC(=S)c2ccc(N(C)C)cc2)cc1	0.0	-3.2	-0.9	2.0	10.0	-17.0	.
Cc1cc(C(=O)N/N=C/c2ccc(O)c(O)c2O)c(C)n1-c1ccccc1	3.3	-7.5	17.6*	-2.9	48.6*	7.9	73.5*	PfM18AAP inh-2=17.8;CTSL1 confirm=-3.1
NC(=O)C1CCN(C(=O)c2ccc3c(=O)n(Cc4ccco4)c(SCc4ccc([N+](=O)[O-])cc4)nc3c2)CC1	.	.	.	.	3.2	-15.3	.
